# Rows were chosen to be rich in hits. Some 3.3% of all compounds tested hit in one or more screens of this group.
# SENP1 inh: inhibitors of human SENP1 SUMO protease catalytic domain; Q9P0U3; recombinant SENP1 catalytic domain, CyPet-SUMO1-YPet FRET cleavage; inhibition, % at 10 µM; 0.21% of 360,000 active; AID 624204;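 active means inhibition at least 30% at 10 µM, raw YFP signal under a set limit, fluorescence ratio 0.5 to 1.5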;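 further: 0% = enzyme with DMSO and 100% = no enzyme wells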
# Target sequence (Q9P0U3 419-644 limits assumed): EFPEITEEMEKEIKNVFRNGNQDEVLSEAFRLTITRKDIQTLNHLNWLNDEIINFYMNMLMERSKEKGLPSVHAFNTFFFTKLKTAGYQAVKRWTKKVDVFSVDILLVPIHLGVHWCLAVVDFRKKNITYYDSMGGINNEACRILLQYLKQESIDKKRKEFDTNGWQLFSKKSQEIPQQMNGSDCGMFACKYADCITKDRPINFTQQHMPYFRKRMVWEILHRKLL
#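 Assay system – human recombinant His6-tagged SENP1 catalytic domain enzyme · Input – SENP1 enzyme, 20 pM final · Buffer or medium – Tris pH 8 buffer plus EDTA, NaCl, BME, BSA, NP40, catalase · Schedule – 50 min reaction at room temperature · Technique – FRET read of cyan and yellow fluorescence · Control set – no-enzyme wells low, DMSO-plus-enzyme wells high control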
# SENP8 block-1: SENP8 protease inhibition; 1.2% of 330,000 active; inhibition, % at 10 µM; Q96LD8; purified SENP8, Z-RLRGG-aminoluciferin cleavage, luminescence; AID 2540; in the data active means inhibition above about 50%
# Target sequence (Q96LD8 whole entry, looked up): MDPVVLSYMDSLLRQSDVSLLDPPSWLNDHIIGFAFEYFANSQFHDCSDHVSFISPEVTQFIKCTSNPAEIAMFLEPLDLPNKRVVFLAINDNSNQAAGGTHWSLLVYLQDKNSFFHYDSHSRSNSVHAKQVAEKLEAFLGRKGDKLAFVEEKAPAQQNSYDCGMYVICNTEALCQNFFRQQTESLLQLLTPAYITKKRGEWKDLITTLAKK
# SENP7 block: SENP7 protease inhibition; Q9BQF6; recombinant SENP7, Z-RLRGG-aminoluciferin luminescence, 40 min; inhibition, % at 5 µM; 1.5% of 330,000 active; AID 434973;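 active means inhibition above about 50% at the single test dose, limit read from the data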;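 further: plate controls were DMSO with enzyme for no effect and no enzyme buffer wells for full effect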
# NRP1-CendR mod: alters CendR peptide binding to human NRP-1; O14786; FAM-RPARPAR peptide binding to NRP-1, fluorescence polarization; inhibition, % at 25 µM; 0.85% of 360,000 active; AID 602438;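 active means inhibition or corrected inhibition above about 18%, plus a signal ratio from 0.5 to 1.5, limit read from the data, passing the limit was not always enough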
# SENP8 block-2: blocks human SENP8 cleavage of Nedd8 substrate; Q96LD8; recombinant SENP8, Nedd8 substrate fluorescence; inhibition, % at 20 µM; 0.64% of 360,000 active; AID 602440; in the data active means inhibition mostly above about 40%, no sharp cut-off; inactive means mostly below about 27%
# SENP6 block: blocks the human protease SENP6. Q9GZR1. Recombinant SENP6 catalytic domain, aminoluciferin luminescence. inhibition, % at 10 µM. 1.8% of 330,000 active;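 active means inhibition above about 50% at the single tested dose, limit read from the data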;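 further: plate controls were DMSO wells with enzyme for no effect and DMSO wells lacking enzyme for full effect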
# SENP8 confirm: human SENP8 inhibition, confirmed. shares compounds with SENP7 block. Recombinant SENP8, Z-RLRGG-aminoluciferin luminescence, 60 min. 40% of 6,200 active. inhibition, % at 12.5 µM;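 active means mean inhibition across replicates above about 50%, limit read from the data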
# SENP6 conf: confirmation of human SENP6 protease inhibitors. shares compounds with SENP7 block. recombinant SENP6, Z-RLRGG-aminoluciferin luminescence. inhibition, % at 12.5 µM. 58% of 6,200 active. AID 488915
# SENP7 conf: human SENP7 inhibition, confirmed | recombinant SENP7, Z-RLRGG-aminoluciferin luminescence, 40 min | inhibition, % at 12.5 µM | 69% of 6,200 active | shares compounds with SENP7 block
# Casp3 select: caspase-3 inhibition (SENP selectivity assay); shares compounds with SENP7 block; purified caspase-3, Z-DEVD-aminoluciferin luminescence, 60 min; inhibition, % at 12.5 µM; 60% of 6,200 active; AID 488918;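 active means mean inhibition above about 50%, limit read from the data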;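 further: plate controls were enzyme with DMSO for no effect and wells without caspase-3 for full effect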
# SENP luc ctr: luminescence interference (SENP counter-screen); inhibition, % at 12.5 µM; 39% of 6,200 active; shares compounds with SENP7 block; AID 488919; Pre-incubated SENP8/Z-RLRGG-aminoluciferin, luciferase luminescence interference;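 active means mean inhibition above about 50% when retested at one dose, limit read from the data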;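 further: plate controls were DMSO wells with completed reaction for no effect and substrate without enzyme for full effect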
# An asterisk follows results filed as active; . = no result given.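 How the source made its calls, unless noted: active means mean inhibition above about 50% in the one-dose retest (limit read from the data); inactive means the rest.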
SMILES,SENP1 inh,SENP8 block-1,SENP7 block,NRP1-CendR mod,SENP8 block-2,SENP6 block,SENP8 confirm,SENP6 conf,SENP7 conf,Casp3 select,SENP luc ctr
COc1ccc(CC(=O)NNC2=Nc3cccc4cccc2c34)cc1OC,-144,7,4,-6,-47,15,.,.,.,.,.
CCOc1ccc2oc(C(=O)Nc3cc(C)ccn3)c(C)c2c1,-7,90*,97*,6,-220,93*,38,63*,76*,83*,22
CCOC(=O)[C@H]1[C@H]2COc3ccc(Cl)cc3[C@@H]2N2C(=O)c3cc(F)c(F)cc3NC(=O)[C@@]12C,-1,-17,11,8,8,-25,.,.,.,.,.
COc1ccc2nc(NC(=O)c3cccc(OCc4c(C)noc4C)c3)sc2c1,-2,33,47,4,-280,60*,-2,5,71*,24,4
Cc1occc1C(=O)Nc1cccc(/C=C/C(=O)O)c1,1,-4,11,-20,20,29,.,.,.,.,.
c1csc(-c2cnc3ccccc3n2)c1,-23,31,59*,-3,-282,67*,12,54*,83*,58*,11
O=C(Nc1ccc(F)c(Cl)c1)c1nsc(Cl)c1Cl,-2,91*,96*,-3,15,93*,53*,74*,87*,80*,27
Cc1nnc2n1NC(c1ccc(Cl)cc1)C(C(=O)N(C)C1CCCCC1)S2 (configuration not stated),-1,-6,1,9,20,-29,.,.,.,.,.
CCc1ccc(CN(C)CC(=O)Nc2ccc(S(=O)(=O)N3CCOCC3)cc2)cc1,0,6,5,5,13,-9,.,.,.,.,.
CNC(=O)C[C@H]1C(=O)N(CCc2ccccc2)C[C@@H]1Cc1ccccc1,1,.,.,-3,10,.,.,.,.,.,.
CCCNC(=O)C1(C)CCN(C(=O)c2ccccc2OC)C1 (configuration not stated),-1,.,.,-4,6,.,.,.,.,.,.
CCOC(=O)C1=CCN(S(=O)(=O)c2ccccc2F)C1c1ccc(F)cc1 (configuration not stated),5,.,.,-7,14,.,.,.,.,.,.
C(=N\Nc1ccccn1)/c1ccc2c(c1)OCCO2,0,72*,83*,4,-4,86*,81*,80*,97*,84*,17
COc1ccccc1C=NN=C(NN=Cc1ccccc1OC)NN=Cc1ccccc1OC,0,.,.,7,-50,.,.,.,.,.,.
Cn1nnc(NC(=O)c2cccc(F)c2)n1,0,-3,6,6,5,51*,-3,-4,-3,9,8
Cc1ccc(S(=O)(=O)N[C@H](C(=O)N2CCC(C(=O)NCC(=O)O)CC2)C(C)C)cc1,1,-13,-3,1,18,-9,.,.,.,.,.
Cc1ccccc1-c1nnc(SCc2ccccc2F)o1,1,12,31,-2,-10,57*,18,45,73*,36,18
CCc1ccc(-c2nc(CCl)cs2)cc1,5,56*,64*,-9,10,74*,19,84*,96*,69*,21
Cc1noc(C)c1C(=O)OC(C)C(=O)Nc1ccc(S(=O)(=O)NC(C)C)cc1 (configuration not stated),0,4,-5,-13,13,-22,.,.,.,.,.
COc1ccc(/C=N/OC(=O)Nc2ccccc2OC)cc1,0,72*,81*,-4,18,43,20,87*,22,83*,33
O=C(Cc1ccccc1F)Nc1ccc(SC(F)F)cc1,1,26,43,9,19,61*,5,2,53*,18,28
CCc1ccccc1Nc1nc(N)nc(COC(=O)c2c(C)noc2C)n1,1,4,-1,-3,12,4,.,.,.,.,.
CCCCCn1nc(C(=O)OCc2nc(N)nc(Nc3ccccc3)n2)c2ccccc2c1=O,1,-13,-12,13,0,-15,.,.,.,.,.
COc1ccc2[nH]c(-c3ccc(C)cc3)cc(=O)c2c1,0,77*,73*,12,-477,81*,51*,81*,95*,92*,2
CC(C)NC(=O)N[C@H]1C=C[C@H](CC(=O)NCc2ccc(Oc3ccccc3)cc2)O[C@@H]1CO,1,.,.,-3,17,.,.,.,.,.,.
SMILES,SENP1 inh,SENP8 block-1,SENP7 block,NRP1-CendR mod,SENP8 block-2,SENP6 block,SENP8 confirm,SENP6 conf,SENP7 conf,Casp3 select,SENP luc ctr
CSc1ccccc1CNC(=O)C1(C)CCCN1CC(C)C (configuration not stated),-4,.,.,-11,5,.,.,.,.,.,.
CN1c2ccsc2C(O)=C(C(=S)Nc2ccc(F)c(Cl)c2)S1(=O)=O,-25,17,7,5,-102,61*,19,13,10,13,30
C/C(=N\Nc1ccccc1[N+](=O)[O-])c1ccccc1O,1,23,74*,-12,40*,42,11,14,19,24,6
COc1cc(OC)cc(C(=O)Nc2nc3ccc(S(C)(=O)=O)cc3s2)c1,0,91*,98*,5,-175,86*,93*,96*,101*,96*,92*
Cc1ccc(CN2CCN(Cc3ccncc3)CC2CCO)o1 (configuration not stated),-2,-9,7,4,19,76*,-20,-21,-9,-10,-6
CCOC(=O)C1(C)CCCCCN1C(=O)c1ccccc1F (configuration not stated),2,.,.,7,15,.,.,.,.,.,.
CCN(CC)C(=O)COc1ccc(-c2ccccc2)cc1,1,46,60*,-10,22,70*,55*,55*,82*,73*,66*
C#CCn1cc(CNC[C@H]2O[C@@H](n3cnc4c(=O)[nH]c(N)nc43)[C@H](O)[C@@H]2O)c2ccccc21,-5,.,.,-7,26,.,.,.,.,.,.
O=C(Cc1cccnc1)N[C@@H]1CC[C@H](CCn2cc(Cc3ccccc3)nn2)O[C@@H]1CO,0,.,.,13,10,.,.,.,.,.,.
COC(=O)c1sc(N)nc1CCNC(=O)OC(C)(C)C,2,.,.,11,8,.,.,.,.,.,.
CCCCCCNC(=O)O[C@H]1Cn2c(=O)ccc(=O)n2[C@@H]2CN(S(=O)(=O)c3ccc(C)cc3)C[C@]12O,2,.,.,-4,-21,.,.,.,.,.,.

# Bioassay records as filed in PubChem.
